# Only some compounds are listed: those with a hit (about 1.5% of all), similar ones and a draw of the others.
# TAG inh: inhibitors of triacylglycerol accumulation, primary screen, cell-based, uHTS, fluorescence, H9c2. H9c2 cells, Nile Red lipid (TAG) fluorescence; cells loaded with 200 µM oleic acid. inhibition, % at 12.5 µM. 0.66% of 230,000 active;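 active = pattern-corrected inhibition of lipid staining of at least 50% with the nuclear-stain viability signal not falling by more than 50%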;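 also: 0% = DMSO wells and 100% = triacsin C control wells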
# STAT3 inh-1: IL-6 driven STAT3 reporter inhibitors, primary screen, U3A cells, luciferase, luminescence, MLSCN library; inhibition, % at 5.5 µM; 0.89% of 190,000 active; IL-6 STAT3-luciferase reporter; host cell line lacks STAT1;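 active = inhibition above the mean inhibition across all screened compounds plus 3 SD, cut at about 44% in these data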;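 also: 0% = DMSO only wells and 100% = 100 µM nifuroxazide control wells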
# Platelet DG rel: inhibitors of platelet dense granule secretion, primary screen, cell-based, MLPCN, human platelets. human platelet-rich plasma, SFLLRN dense granule ATP release, luminescence. inhibition, %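 (compounds screened at 7.5 µM in platelet-rich plasma)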. 0.22% of 300,000 active. AID 1663, 2009;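 active = mean replicate score, as percent of positive control, at or above 50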
# PPC-1+TRAIL kill: compounds killing PPC-1 cancer cells with TRAIL present, primary screen, TRAIL potentiator project, ATPLite luminescence, uHTS; PPC-1 cells + TRAIL, ATPLite viability luminescence; cell killing (% activity), % at 4 µM or 5 µM; AID 1443, 2008; 0.41% of 220,000 active;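 active = cell killing above 50% in the first pass at 4 µM, then a duplicate retest at 5 µM averaging 50% or more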;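 also: plate controls were cells with TRAIL plus DMSO for no effect and medium-only wells lacking cells for full effect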
# Lipid droplet: inhibitors of hepatocyte lipid droplet formation, primary screen, imaging, high-throughput imaging, BODIPY stain | AML12 mouse hepatocytes, oleate lipid droplets | inhibition, % at 6.5 µM | 0.4% of 240,000 active | AID 1656, 2009;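 active = lipid droplet intensity inhibited by at least 50%, with more than 500 cells counted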
#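 Test system: AML12 hepatocytes (mouse); reagent: oleate loading, 100 µM; dosing: one dose, 6.5 µM compound; incubation: overnight exposure; signal: fluorescence imaging, 20x objective, two fields per well; read-out basis: % inhibition of corrected integrated BODIPY droplet signal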
# STAT1 blocker: STAT1 signaling inhibitors, primary screen, cell-based, HTS, luciferase reporter; inhibition, % at 5.5 µM; NIH 3T3 STAT1-luciferase reporter, IFN-gamma, luminescence; 0.35% of 200,000 active;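 active = inhibition above a set limit, the mean inhibition across all tested compounds plus 3 SD, cut at about 34% in these data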;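 also: 0% = IFN-gamma with DMSO and 100% = IFN-gamma with 300 µM nifuroxazide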
# STAT3 inh-2: STAT3 reporter inhibitors, retest of hits, confirmation, U3A cells, luciferase, luminescence. IL-6 STAT3 luciferase reporter; cell line lacks STAT1. 45% of 1,200 active. shares compounds with STAT3 inh-1. inhibition, % at 5.7 µM. AID 1265, 2008;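 active = inhibition above the hit cutoff computed for the primary STAT3 screen, cut at about 44% in these data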;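 also: 0% = IL-6 plus DMSO and 100% = IL-6 plus nifuroxazide control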
# NFkB inh STAT3ct: NF-kB reporter inhibitors in human cells, confirmation, counter-screen for STAT3 inhibitor project, cell-based, HEK293T, luciferase, TNF-alpha stimulus; shares compounds with STAT3 inh-1; AID 1308, 2008; 36% of 1,200 active; TNF-alpha induced; inhibition, % at 5.7 µM;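 active = inhibition above the mean of solvent-only control wells plus 3 SD, cutoff set per campaign, cut at about 13% in these data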;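 also: 0% = TNF-alpha with DMSO and 100% = TNF-alpha with MG high control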
# STAT1 inh 2: STAT1 reporter inhibitors, IFN-gamma induced, confirmation, counter-screen for STAT3 inhibitor project, cell-based, NIH 3T3, luciferase luminescence | shares compounds with STAT3 inh-1 | NIH 3T3 STAT1-luciferase reporter | inhibition, % at 5.7 µM | 27% of 1,200 active | AID 1317, 2008;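 active = inhibition above the mean plus 3 SD of solvent-only control wells, limit set per screening run, cut at about 16% in these data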;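 also: 0% = DMSO with IFN-gamma and 100% = nifuroxazide control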
# * hit, by the source's call; x = no result given.
SMILES,TAG inh,STAT3 inh-1,Platelet DG rel,PPC-1+TRAIL kill,Lipid droplet,STAT1 blocker,STAT3 inh-2,NFkB inh STAT3ct,STAT1 inh 2
O=C(Nc1nc(-c2ccccn2)cs1)C1CC1,7,9,4,-2,23,-18,x,x,x
COc1cccc(NC(=O)N(C)C[C@H]2OCc3cnnn3CCCC(=O)N([C@H](C)CO)C[C@@H]2C)c1,5,x,x,x,x,x,x,x,x
COc1ccc(NC(=S)Nc2ncccc2C)c(OC)c1,x,47*,-22,10,x,-26,40,-17,-42
CCCCCCCCCCCCCCCC[N+](C)(C)CCl,66*,x,x,x,x,x,x,x,x
COc1ccc(OCC(=O)Nc2nccs2)cc1,-5,69*,22,48,-26,31,29,-17,-40
O=C(Oc1cccc(Nc2ncnc3ccccc23)c1)c1ccccc1Cl,7,54*,-3,16,0,10,48*,1,-1
CCOC(=O)CCCCCC(=O)Nc1ccc2c(c1)C(=O)N([C@@H](C)CO)C[C@@H](C)[C@H](CN(C)C(=O)Nc1ccccc1)OCCCC[C@H](C)O2,-11,x,x,x,x,x,x,x,x
Cc1nc2ccccc2c(=O)n1/N=C/c1c(O)ccc2ccccc12,-11,3,2,34,-13,-6,x,x,x
CC1CCc2c(sc(/N=C/c3cccnc3)c2C(N)=O)C1 (stereo unspecified),9,x,0,15,21,x,x,x,x
COc1ccc(C(=O)/C=C/Nc2ccccn2)c(OC)c1,-2,x,12,15,18,x,x,x,x
COc1cc(/C=N/Nc2ccc(C(F)(F)F)cn2)cc(OC)c1O,-11,48*,1,-19,-9,0,27,0,-3
Nc1c(C(=O)NC2CCCCC2)nsc1C(=O)OCC(=O)NC1CCCCC1,24,51*,-1,3,x,5,54*,12,0
O=C(Oc1ccccc1N1C(=O)C2CCCCC2C1=O)c1ccccc1 (stereo unspecified),-15,68*,7,-1,x,12,46*,4,-16
O=C(Nc1ccc(SC(F)(F)F)cc1)c1ccccn1,-3,62*,10,26,2,24,24,-21,-119
Cc1ccc(C(=O)Oc2ccccc2N2C(=O)C3CCCCC3C2=O)cc1 (stereo unspecified),x,54*,-2,1,x,4,38,-1,6
O=C(/C=C/c1ccccc1)c1ccccn1,x,1,19,3,x,-18,x,x,x
CC1(C(=O)NS(=O)(=O)C2CC2)CCCN(C(=O)c2ccc(C(F)(F)F)cc2)C1 (stereo unspecified),-7,x,x,x,x,x,x,x,x
Cc1cc(-n2c(C)cc(C(=O)CSc3ncnc4ccccc34)c2C)no1,-82,75*,2,-4,x,18,75*,25*,23*
CCc1cc2c(=O)c(-c3nc(C)cs3)coc2cc1O,1,x,6,3,0,x,x,x,x
CCOC(=O)C1=C(C)N(C[C@@H]2CC[C@@H](Cc3ccc(-c4ccccc4)cc3)O2)C(=O)NC1c1ccc(C(F)(F)F)cc1 (stereo partly specified),10,x,x,x,x,x,x,x,x
COc1cc(NCCCn2cnc3c(OCc4ccccc4)ncnc32)cc(OC)c1OC,5,x,x,x,x,x,x,x,x
COc1ccc2nc(NC(=O)c3ccoc3C)sc2c1,x,63*,91*,9,-1,-3,28,-16,-104
FC(F)(F)c1cnc(-c2cnc(-c3ccccn3)nc2)c(Cl)c1,-7,48*,4,47,25,-9,16,-23,-57
Cc1cc(NC(=O)CCS(=O)(=O)c2nc(-c3ccccc3)cc(C(F)(F)F)n2)no1,25,x,x,1,3,x,x,x,x
Cc1ccc(/C=C/c2nnc(-c3cccs3)o2)cc1,x,64*,-3,16,x,10,24,-9,-40
SMILES,TAG inh,STAT3 inh-1,Platelet DG rel,PPC-1+TRAIL kill,Lipid droplet,STAT1 blocker,STAT3 inh-2,NFkB inh STAT3ct,STAT1 inh 2
COc1ccc(NC(=O)/C=C/c2ccc(Br)o2)cn1,-9,16,12,-12,-1,-22,x,x,x
Cc1ccc(NC(=O)CSc2nc3cc(C(=O)NCC4CCCO4)ccc3c(=O)n2CC2CCCO2)cc1 (stereo unspecified),0,x,x,x,x,x,x,x,x
Cc1c(C(C)C)c(=O)n(-c2ccc(S(=O)(=O)NC3CCCCC3)cc2)n1C,x,53*,7,25,2,22,59*,14*,21*
CC(C)(C)c1ccc(/C=C(\c2nc3ccccc3[nH]2)S(=O)(=O)c2ccccc2)cc1,85,x,-2,x,x,x,x,x,x
O=C(N/N=C/c1ccc2c(c1)OCO2)c1cccs1,x,14,7,29,0,-84,x,x,x
Cc1cc(C)nc(SCC(=O)Nc2ccc(N3CCOCC3)c(Cl)c2)n1,-52,45*,x,0,-50,22,51*,12,24*
O=C(Nc1ccc(F)c(F)c1)c1ccc(F)c(S(=O)(=O)N2CCOCC2)c1,x,46*,1,-13,x,14,19,6,2
Cc1cc(C)cc(NC(=O)c2ccc(CN3CCc4ccccc4C3)cc2)c1,x,x,-2,x,8,x,x,x,x
C[C@@H]1CN([C@@H](C)CO)C(=O)c2cc(Br)cnc2O[C@@H]1CN(C)S(C)(=O)=O,5,x,x,x,x,x,x,x,x
CCOc1ccc(-n2c(-c3ccccc3)c[n+]3c2CCCCC3)cc1,-35,74*,0,25,-80,29,76*,2,24*
CC(C)(C)c1ccc(C(=O)N2CCC2(C)C(=O)NCC(F)(F)F)cc1 (stereo unspecified),9,x,x,x,x,x,x,x,x
Cc1ccc2nc(NC(=O)CSCC(=O)OCC(=O)c3ccccc3)sc2c1,x,51*,-12,6,28,13,57*,23*,24*
Cn1cc(Cc2ccccc2)c(=O)c(Cc2ccccc2)c1,-1,x,x,x,x,x,x,x,x
CC(=O)Nc1ccccc1OCC(=O)c1cc(C)n(Cc2cccs2)c1C,-127,79*,-3,14,-129,7,84*,27*,-16
CN(Cc1cnn(-c2ccccc2)c1)C(=O)c1cccc(S(=O)(=O)Nc2ccccc2F)c1,2,x,x,x,x,x,x,x,x
Cc1csc(NC(=O)Cc2nn(C)c(=O)c3ccccc23)n1,-30,54*,-14,17,-22,22,60*,18*,21*
